Experimental data taken from ChEMBL document CHEMBL5661970 (Cancer Res, 2006).
Active and inactive are the calls of the source. The rule behind the calls is not given here.

Legend:
[1] = AUC (0-infinity) in F344/N JcL-rnu athymic rat at 0.04 mg/kg, po measured upto 72 hrs by HPLC-MS/MS analysis; type: ADME, organism-based; settings: in vivo
Summary of the method: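 Female athymic rats, four per group, given a single oral dose suspended in 0.5% methyl cellulose in water. Tail-vein blood was drawn at set times up to 72 h. Serum was spiked with internal standard, deproteinated with acetonitrile and analysed by HPLC-MS/MS. AUCinf came from noncompartmental analysis.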

HUVEC = test: Inhibition of cell migration in VEGF-induced serum-starved human HUVEC cells at 1 nmol/L incubated for 22 hrs by calcein AM staining based fluorescence plate reader analysis relative to control; type: functional
Summary of the method: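 HUVECs starved 5 h in EBM-2 with 0.1% BSA, placed in upper chamber of microchamber plate; lower chamber held 10 ng/mL VEGF, 0.1% FBS, 0.1% BSA. Compound in both chambers. After 22 h, migrated cells stained with 4 μg/mL calcein AM, read at 485/530 nm; 100%/0% set with/without VEGF in 0.1% DMSO; n = 10.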

LS174T = test: Antitumor activity against human LS174T cells xenografted in gamma-irradiation induced RH-rnu/rnu athymic rat assessed as tumor growth inhibition at 0.2 mg/kg, po administered once daily for 2 weeks and measured on day 14 relative to control; type: functional; settings: light or radiation study, 336 h, read-out: TGI
Summary of the method: (§1)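 Rats were γ-irradiated with 7 Gy whole body, and 24 h later received s.c. tumor cells. Fragments (20-30 mg) from ~1,500 mm3 tumors were then implanted s.c. into irradiated athymic rats. Oral dosing at 0.2 or 1 mg/kg or vehicle ran once daily for 2 weeks from day 0. Tumors were measured with calipers twice weekly (length×width²×0.5). TGI% was taken versus vehicle on day 14 (BxPC-3: day 13), with an unpaired t test on RTV.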

[2] = Maximum concentration at steady state in F344/N JcL-rnu athymic rat at 0.2 mg/kg/day, po measured upto 72 hrs by HPLC-MS/MS analysis; type: ADME, organism-based; settings: in vivo
Summary of the method: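 Steady-state serum levels for repeated oral 0.2 mg/kg daily dosing were simulated from single-dose serum data (female F344/N JcL-rnu rats, four per group, tail-vein sampling to 72 h, HPLC-MS/MS, noncompartmental analysis), not measured directly.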

Calu-6 [3] = test: Antitumor activity against human Calu-6 cells xenografted in RH-rnu/rnu athymic rat assessed as larger enclosed median lumen area by the halos in tumor by measuring vessel diameter at 1 mg/kg, po administered for 14 days by H33342 dye based fluorescence microscopic analysis; type: functional; settings: time 14 day
Summary of the method: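 Calu-6 tumor-bearing athymic rats, three per group, received oral drug at 0.2 or 1 mg/kg or vehicle on days 0-13. They were killed 1 min after i.v. H33342 at 20 mg/kg on day 13. 10 µm cryosections were cut from five tumor levels at least 200 µm apart and examined under UV epifluorescence. The major axis of fluorescent halos around vessels was measured by image analysis, with a Mann-Whitney test.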

Calu-6 [4] = test: Antitumor activity against human Calu-6 cells xenografted in RH-rnu/rnu athymic rat assessed as tumor growth inhibition at 1.0 mg/kg, po administered […] by DCE-MRI analysis; type: functional, organism-based
Summary of the method: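 Calu-6 tumor-bearing athymic rats were randomized at 274-287 mm3 and dosed orally at 0.2 or 1.0 mg/kg or vehicle once daily on days 0-13. Tumor growth was followed by T2-weighted MRI at 1.5 T through day 21.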

A549 = test: Antitumor activity against human A549 cells xenografted in F344/N Jcl-rnu athymic rat assessed as tumor regression at 1.0 mg/kg, po relative to control
OVCAR-3 = test: Antitumor activity against human OVCAR-3 cells xenografted in gamma-irradiation induced RH-rnu/rnu athymic rat assessed as tumor growth inhibition at 1.0 mg/kg, po administered once daily for 2 weeks and measured on day 14 relative to control; type: functional; settings: OVCAR-3, light or radiation study, 336 h, read-out: TGI; summary of the method: as §1
Calu-6 [5] = test: Antitumor activity against human Calu-6 cells xenografted in RH-rnu/rnu athymic rat assessed as increased pericyte coverage at 0.2 mg/kg, po administered for 14 days by immunofluorescence staining analysis relative to control; type: functional; settings: time 14 day
Summary of the method: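 Calu-6 xenografted athymic rats were randomized at 273-275 mm3 and dosed orally for 2 weeks. Paraffin sections were double-stained with anti-CD31 and Cy3-anti-α-smooth muscle actin. Pericyte-associated endothelial cells were counted in six fields per tumor, with six tumors per group and Dunnett's test.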

[6] = target: Mitogen-activated protein kinase 3 (Homo sapiens, UniProt P27361); test: Inhibition of ERK1 phosphorylation in VEGF-stimulated serum-starved human HUVEC cells by immunoblotting analysis; type: cell-based
Summary of the method: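 HUVECs serum-starved, treated with inhibitor (DMSO stock diluted in medium), then stimulated with VEGF. Lysates run on SDS-PAGE and immunoblotted with anti-phospho-p44/42 MAPK antibody. Four independent experiments.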

[7] = Half life in F344/N JcL-rnu athymic rat at 0.2 mg/kg, po measured upto 72 hrs by HPLC-MS/MS analysis; type: ADME, organism-based; settings: in vivo
Summary of the method: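 Female F344/N JcL-rnu rats, four per group, single p.o. dose suspended in 0.5% methyl cellulose. Tail-vein blood sampled at set times to 72 h. Serum spiked with internal standard, deproteinated with acetonitrile, analysed by HPLC-MS/MS. Parameters derived by noncompartmental analysis.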

Sequence of Mitogen-activated protein kinase 3 (P27361 whole entry): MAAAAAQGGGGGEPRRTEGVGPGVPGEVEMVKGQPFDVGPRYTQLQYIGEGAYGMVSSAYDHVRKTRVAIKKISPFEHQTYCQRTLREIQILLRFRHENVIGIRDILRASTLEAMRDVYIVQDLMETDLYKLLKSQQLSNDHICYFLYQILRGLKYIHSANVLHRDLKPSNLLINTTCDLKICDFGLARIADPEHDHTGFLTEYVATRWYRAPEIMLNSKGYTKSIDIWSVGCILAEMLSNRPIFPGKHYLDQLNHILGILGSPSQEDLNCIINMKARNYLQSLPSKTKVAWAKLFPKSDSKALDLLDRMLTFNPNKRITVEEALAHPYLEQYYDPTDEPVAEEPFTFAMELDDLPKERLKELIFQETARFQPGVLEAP

COc1cc2nccc(Oc3ccc(NC(=O)Nc4cc(C)on4)c(Cl)c3)c2cc1OC [TIVOZANIB]
AUC(0-inf) [1]: 340 ng·h/mL
inhibition at 0.001 µM (HUVEC): ~40%
inhibition in vivo at 0.2 mg/kg (LS174T): 85.7%
Cmax [2]: 124 ng/mL
Activity (Calu-6 [3]): 65.8 um
Activity (Calu-6 [4]): Active
tumor regression % at 1 mg/kg (A549): 33%
inhibition in vivo at 1 mg/kg (OVCAR-3): 98.5%
Activity (Calu-6 [5]): 29.6%
IC50 [6]: 0.13 nM
half-life [7]: 467 min
